Laboratory results: ChEMBL document CHEMBL5715941, “AZD1152, a selective inhibitor of Aurora B kinase, inhibits human tumor xenograft growth by inducing apoptosis” (Clin Cancer Res, 2007)
Activity calls are given as the source filed them. The calls are words filed in the database; no cut-off is given here.

Key:
[1] = system: SW-620; assay: Antitumor activity against human SW620 cells xenografted in immunodeficient Swiss athymic mouse assessed as inhibition of tumor volume at 10 mg/kg/day, sc for 48 hrs on days 7 to 9 and measured on day 23 relative to control; assay type: functional; conditions: SW-620, 408 h, time 17 day
Summary of the method: (§1)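 Male Swiss athymic nude mice, 8-12 wk; tumor cells (1×10^6-1×10^7, 50:50 Matrigel) implanted s.c. on flank. Randomized (n = 8-11) at 0.2-0.5 cm3. AZD1152 in Tris buffer pH 9, or vehicle (0.3 mol/L Tris), by 48-h s.c. osmotic mini-pump infusion (two 24-h pumps in sequence). Caliper volumes up to 3×/week; growth inhibition from change in control vs treated volume; one-tailed t test.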

[2] = system: A549; assay: Antitumor activity against human A549 cells xenografted in immunodeficient Swiss athymic mouse assessed as maximum inhibition of tumor volume at 25 mg/kg/day, sc for 48 hrs on days 13 to 15 and measured on day 15 relative to control; assay type: functional; conditions: A549, 72 h, time 3 day; summary of the method: as §1
[3] = system: COLO 205; assay: Antitumor activity against human COLO 205 cells xenografted in immunodeficient Swiss athymic mouse assessed as maximum inhibition of tumor volume at 150 mg/kg/day, sc for 48 hrs on days 5 to 7 and measured on day 18 relative to control; assay type: functional; conditions: COLO 205, 336 h, time 14 day; summary of the method: as §1
[4] = system: SW-620; assay: Antitumor activity against human SW620 cells xenografted in nude athymic rat assessed as tumor growth inhibition at 25 mg/kg/day, iv for 4 consecutive days and measured at 8 day relative to control; assay type: functional; conditions: SW-620, 192 h
Summary of the method: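 Male nude rats with established SW620 xenografts, randomized at 0.5-1 cm3, received vehicle or AZD1152 (25 mg/kg, in Tris pH 9) as a once-daily i.v. bolus for 4 consecutive days. Tumor volume was measured by caliper (n = 10); growth inhibition relative to vehicle.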

[5] = system: SW-620; assay: Antitumor activity against human SW620 cells xenografted in nude athymic rat assessed as most affect in leukocyte population at 25 mg/kg/day, iv for 4 consecutive days by flow cytometric analysis; assay type: functional, organism-based; conditions: time 4.0 day
[6] = system: SW-620; assay: Antitumor activity against human SW620 cells xenografted in Swiss nude mouse assessed as inhibition in PhH3 level at 2.5 mg/kg/day, sc measured over 48 hrs by flow cytometry analysis relative to control; assay type: functional
Summary of the method: (§2)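 Male nude mice with palpable s.c. SW620 tumors (n = 4/group) received AZD1152 (0.5-150 mg/kg/d) or vehicle by constant 48-h s.c. mini-pump infusion. Tumors were then excised, fixed and disaggregated. Flow cytometry with propidium iodide gave DNA content (2N, 4N, >4N), and rabbit anti-PhH3 with fluorescein anti-rabbit IgG gave PhH3-positive cells (%).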

[7] = system: SW-620; assay: Antitumor activity against human SW620 cells xenografted in immunodeficient Swiss athymic mouse assessed as maximum inhibition of tumor volume at 10 mg/kg/day, sc for 48 hrs on days 7 to 9 and measured on day 10 relative to control; assay type: functional; conditions: SW-620, 96 h, time 4 day; summary of the method: as §1
[8] = system: SW-620; assay: Antitumor activity against human SW620 cells xenografted in nude athymic rat assessed as atrophy in bone marrow at 25 mg/kg/day, iv for 4 consecutive days and measured on 5 day by H&E staining based immunohistochemistry analysis; assay type: functional, organism-based
Summary of the method: (§3)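 Nude rats bearing SW620 tumors were dosed i.v. with AZD1152 at 25 mg/kg/d or with vehicle on days 1-4. Subgroups (n = 3) were killed at set days. Tumor and bone marrow sections were H&E-stained and examined histologically.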

[9] = system: SW-620; assay: Antitumor activity against human SW620 cells xenografted in nude athymic rat assessed as reduction in total cellular content at 25 mg/kg/day, iv for 4 consecutive days and measured on 5 day by H&E staining based immunohistochemistry analysis; assay type: functional, organism-based; summary of the method: as §3
[10] = system: SW-620; assay: Induction of polyploidy in human SW620 cells at 300 nmol/L incubated for 48 hrs by flow cytometry analysis; assay type: functional, cell-based
Summary of the method: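 SW620 cells were grown in L-15 with 10% heat-inactivated FCS at 37°C without CO2. They were exposed to AZD1152-HQPA for 0, 24 or 48 h, fixed in 70% ethanol at −20°C overnight, stained with propidium iodide (10 µg/mL) plus RNase (100 µg/mL), and DNA content was read by flow cytometry.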

[11] = system: SW-620; assay: Antitumor activity against human SW620 cells xenografted in nude athymic rat assessed as normal appearance in bone marrow at 25 mg/kg/day, iv for 4 consecutive days and measured on 9 day by H&E staining based immunohistochemistry analysis; assay type: functional, organism-based; summary of the method: as §3
[12] = system: SW-620; assay: Antitumor activity against human SW620 cells xenografted in Swiss nude mouse assessed as reduction in PhH3 at Ser10 residue at 70 mg/kg/day, sc over 48 hrs by immunohistochemistry analysis; assay type: functional, organism-based
Summary of the method: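 Male nude mice bearing SW620 tumors (n = 4/group) had 48-h s.c. mini-pump infusion of AZD1152 (70 mg/kg/d) or vehicle. Excised tumor sections were stained with H&E, or immunostained for PhH3 Ser10 with rabbit polyclonal antibody, HRP-polymer detection and hematoxylin counterstain.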

[13] = system: SW-620; assay: Antitumor activity against human SW620 cells xenografted in nude athymic rat assessed as proportion of 4N DNA content in tumor cells at 25 mg/kg/day, iv for 1 to 5 consecutive days by flow cytometry analysis relative to control; assay type: functional; conditions: time 1-5 day
Summary of the method: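 Nude rats with SW620 xenografts (0.5-1 cm3) were given vehicle or AZD1152 at 25 mg/kg/d as an i.v. bolus once daily on days 1-4. Subgroups (n = 3) were killed on days 0, 5, 9, 12, 16 and 19. Disaggregated tumors were analyzed by flow cytometry for PhH3 (% of control) and for 4N and >4N DNA (fold over control).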

[14] = system: SW-620; assay: Antitumor activity against human SW620 cells xenografted in immunodeficient Swiss athymic mouse assessed as inhibition of tumor volume at 150 mg/kg/day, sc for 48 hrs on days 7 to 9 and measured on day 23 relative to control; assay type: functional; conditions: SW-620, 408 h, time 17 day; summary of the method: as §1
[15] = system: SW-620; assay: Antitumor activity against human SW620 cells xenografted in immunodeficient Swiss athymic mouse assessed as maximum inhibition of tumor volume at 25 mg/kg/day, sc for 48 hrs on days 7 to 9 and measured on day 14 relative to control; assay type: functional; conditions: SW-620, 192 h, time 8 day; summary of the method: as §1
[16] = system: A549; assay: Antitumor activity against human A549 cells xenografted in immunodeficient Swiss athymic mouse assessed as inhibition of tumor volume at 150 mg/kg/day, sc for 48 hrs on days 13 to 15 and measured on day 29 relative to control; assay type: functional; conditions: A549, 408 h, time 17 day; summary of the method: as §1
[17] = system: Calu-6; assay: Antitumor activity against human Calu-6 cells xenografted in immunodeficient Swiss athymic mouse assessed as inhibition of tumor volume at 150 mg/kg/day, sc for 48 hrs on days 20 to 22 and measured on day 41 relative to control; assay type: functional; conditions: Calu-6, 528 h, time 22 day; summary of the method: as §1
[18] = system: SW-620; assay: Antitumor activity against human SW620 cells xenografted in Swiss nude mouse assessed as inhibition in PhH3 level at 10 to 150 mg/kg/day, sc measured over 48 hrs by flow cytometry analysis relative to control; assay type: functional; conditions: dose 10-150 mg/kg/day; summary of the method: as §2
[19] = system: SW-620; assay: Antitumor activity against human SW620 cells xenografted in nude athymic rat assessed as myelosuppression at 25 mg/kg/day, iv for 4 consecutive days by flow cytometric analysis; assay type: functional, organism-based; conditions: time 4.0 day

SMILES: CCN(CCCOc1ccc2c(Nc3cc(CC(=O)Nc4cccc(F)c4)[nH]n3)ncnc2c1)CCOP(=O)(O)O [BARASERTIB]
- inhibition in vivo at 10 mg/kg/day [1]: 28%
- inhibition in vivo at 25 mg/kg/day [2]: 74%
- inhibition in vivo at 150 mg/kg/day [3]: > 100%
- inhibition in vivo at 25 mg/kg/day [4]: 93%
- Activity [5]: Active
- inhibition in vivo at 2.5 mg/kg/day [6]: 69%
- inhibition in vivo at 10 mg/kg/day [7]: 55%
- Activity [8]: Active
- Activity [9]: Active
- Activity [10]: Active
- Activity [11]: inactive
- Activity [12]: Active
- Activity [13]: 60%
- inhibition in vivo at 150 mg/kg/day [14]: 87%
- inhibition in vivo at 25 mg/kg/day [15]: 65%
- inhibition in vivo at 150 mg/kg/day [16]: 69%
- inhibition in vivo at 150 mg/kg/day [17]: 55%
- inhibition (INH) [18]: 77%
- Activity [19]: Active
